Measurements from ChEMBL document CHEMBL2331352, “Syntheses and anti-allergic activity of 2-((bis(trimethylsilyl)methylthio/methylsulfonyl)methyl)-5-aryl-1,3,4-oxadiazoles” (Eur J Med Chem, 2013).
Active and inactive are the calls of the source. No cut-off for these calls is given here.

Tests used:
[1] = tested on: RBL-2H3; test: Antiallergic activity in rat RBL2H3 cells assessed as inhibition of IgE/Ag-induced beta-hexosaminidase activity at 100 uM incubated for 30 mins by spectrophotometric analysis; type: functional, cell-based
How it was run: (§1)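 RBL-2H3 cells (2 × 10⁵/well) were sensitized overnight with anti-DNP IgE at 200 ng/mL and washed twice in PIPES buffer (25 mM PIPES, pH 7.2, 0.1% BSA, 1 mM CaCl₂, 5.6 mM glucose). They were pretreated 30 min at 37 °C with compound, then challenged with DNP-HSA 25 ng/mL for 15 min at 37 °C and chilled on ice. Supernatant was mixed with p-nitrophenyl-N-acetyl-glucosaminide in 0.1 M citrate pH 4.5 for 1 h at 37 °C. Reaction was stopped with 0.1 M carbonate pH 10.5 and read at 405 nm. Mean ± S.D. of three independent experiments, each in triplicate.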

[2] = tested on: RBL-2H3; test: Antiallergic activity in rat RBL2H3 cells assessed as inhibition of IgE/Ag-induced beta-hexosaminidase activity incubated for 30 mins by spectrophotometric analysis; type: functional, cell-based; conditions: for IC50: RBL-2H3, 0.5 h; how it was run: as §1
[3] = tested on: RBL-2H3; test: Cytotoxicity against rat RBL2H3 cells at 50 to 100 uM after 24 hrs by Ez-cytox assay; type: cell-based; conditions: rbl-2h3, 24 h
How it was run: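 IgE-sensitized RBL-2H3 cells (overnight, 200 ng/mL DNP-specific IgE) were exposed to compound at 0, 50 or 100 concentrations at 37 °C for 23–24 h. EZ-Cytox reagent was added at 10% of volume for 1 h at 37 °C and absorbance read at 450 nm. Viability is given as % of untreated control; mean ± S.D. of three independent experiments, each in triplicate.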

[4] = tested on: RBL-2H3; test: Antiallergic activity in rat RBL2H3 cells assessed as inhibition of IgE/Ag-induced beta-hexosaminidase activity at 50 uM incubated for 30 mins by spectrophotometric analysis; type: functional, cell-based; how it was run: as §1

IC50 [2] | Structure (SMILES) | inhibition [1] | inhibition [2] | Activity [3] | inhibition [4]
37.2 µM | C[Si](C)(C)C([Si](C)(C)C)S(=O)(=O)Cc1nnc(-c2ccccc2)o1 | Active | Dose-dependent effect | Non-toxic | 
62.3 µM | Cc1ccc(-c2nnc(CS(=O)(=O)C([Si](C)(C)C)[Si](C)(C)C)o2)cc1 | Active | Dose-dependent effect | Non-toxic | 
75.5 µM | C[Si](C)(C)C([Si](C)(C)C)S(=O)(=O)Cc1nnc(-c2ccc(Cl)cc2)o1 | Active | Dose-dependent effect | Non-toxic | 
 | C[Si](C)(C)C(SCc1nnc(-c2ccc(Cl)cc2)o1)[Si](C)(C)C | Active | Dose-dependent effect |  | 
 | Cc1ccc(-c2nnc(CSC([Si](C)(C)C)[Si](C)(C)C)o2)cc1 | Active | Dose-dependent effect |  | 
98.8 µM | C[Si](C)(C)C(SCc1nnc(-c2ccccc2)o1)[Si](C)(C)C | Active | Dose-dependent effect |  | Active
